Laboratory results as given in ChEMBL document CHEMBL2146370, “Newly synthesized bis-benzimidazole derivatives exerting anti-tumor activity through induction of apoptosis and autophagy” (Bioorg Med Chem Lett, 2012).
Active and inactive are the calls of the source. The calls are words filed in the database; no cut-off is given here.

Columns and labels:
HeLa = assay: Cytotoxicity against human HeLa cells after 72 hrs by MTT assay; type: functional, cell-based
How it was run: (§1)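 MTT assay in HeLa, HL60 and U937 cancer lines. IC50 in µM is the mean ± SD of three independent experiments. 5-Fluorouracil and paclitaxel served as positive controls.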

U-937 = assay: Cytotoxicity against human U937 cells after 72 hrs by MTT assay; type: functional, cell-based; conditions: U-937, 72 h; how it was run: as §1
HL-60 [1] = assay: Cytotoxicity against human HL60 cells after 72 hrs by MTT assay; type: functional, cell-based; conditions: HL-60, 72 h; how it was run: as §1
PBMC = assay: Cytotoxicity against human PBMC cells assessed as cell viability at 160 uM after 24 to 72 hrs by MTT assay; type: cell-based
How it was run: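 PBMC were taken from three healthy adult volunteers and seeded at 5 × 10^5 cells/well. They were cultured 12, 24, 48 and 72 h across a range of concentrations up to 160 µM, with 5-FU for comparison. Viability is mean ± SD, n=3, compared by p < 0.05.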

HL-60 [2] = assay: Cell cycle arrest in human HL60 cells assessed as accumulation at sub-G1 phase after 72 hrs by PI-based flow cytometry analysis ( Rvb = 1.73 +/-0.08 %); type: functional
How it was run: (§2)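 HL60 cells exposed to 0.5 µM for 24, 48 and 72 h alongside untreated controls. Apoptosis was quantified by flow cytometry as the subG1 fraction.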

HL-60 [3] = assay: Cell cycle arrest in human HL60 cells assessed as accumulation at sub-G1 phase after 24 hrs by PI-based flow cytometry analysis ( Rvb = 1.73 +/-0.08 %); type: functional; how it was run: as §2
HL-60 [4] = assay: Induction of apoptosis in human HL60 cells assessed as decrease in apoptotic ratio at 0.5 uM after 24 hrs by MDC staining-based fluorescence analysis in presence of 3-MA; type: functional, cell-based
How it was run: (§3)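 HL60 cells were treated 24 h with 0.5 µM, with or without 1 mM 3-MA added beforehand. MDC-positive (autophagic) ratio and apoptotic ratio were measured by flow cytometry. Mean ± SD, n = 3.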

HL-60 [5] = assay: Induction of apoptosis in human HL60 cells assessed as non-adherent dead cell at 0.5 uM after 48 hrs by phase contrast microscopy; type: functional, cell-based
How it was run: (§4)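 HL60 cells were cultured with 0.5 µM for 24, 48 and 72 h. Morphology was compared with untreated control cells by microscopy.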

HL-60 [6] = assay: Induction of autophagy in human HL60 cells at 0.5 umol/L after 24 hrs by MDC staining based flow cytometry (reference value: 2.27 +/- 0.43 %); type: functional
How it was run: (§5)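 HL60 cells were treated with 0.5 µmol L-1 for 0, 24, 48 or 72 h, stained with MDC, and fluorescence intensity was analysed by flow cytometry.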

HL-60 [7] = assay: Induction of apoptosis in human HL60 cells assessed as membrane blebbing at 0.5 uM after 48 hrs by phase contrast microscopy; type: functional, cell-based; how it was run: as §4
HL-60 [8] = assay: Induction of apoptosis in human HL60 cells assessed as nuclear fragmentation by acridine orange staining-based fluorescence microscopy; type: functional, cell-based
How it was run: (§6)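 HL60 cells were stained with acridine orange and examined under a fluorescence microscope for chromatin condensation and nuclear fragmentation, with control-medium cells as reference.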

HL-60 [9] = assay: Cell cycle arrest in human HL60 cells assessed as accumulation at sub-G1 phase after 48 hrs by PI-based flow cytometry analysis ( Rvb = 1.73 +/-0.08 %); type: functional; how it was run: as §2
HL-60 [10] = assay: Induction of apoptosis in human HL60 cells assessed as chromatin condensation by acridine orange staining-based fluorescence microscopy; type: functional, cell-based; how it was run: as §6
HL-60 [11] = assay: Induction of autophagy in human HL60 cells assessed as increase in LC3-II level at 0.5 umol/L by Western blot analysis; type: functional, cell-based; conditions: TDE = time-dependent effect
How it was run: (§7)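 HL60 cells were treated with 0.5 µmol L-1 over a time course and analysed by Western blot for Beclin-1 and LC3-I to LC3-II conversion, with β-actin as loading control.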

HL-60 [12] = assay: Induction of autophagy in human HL60 cells assessed as increase in beclin 1 level at 0.5 umol/L by Western blot analysis; type: functional, cell-based; conditions: TDE = time-dependent effect; how it was run: as §7
HL-60 [13] = assay: Cell cycle arrest in human HL60 cells assessed as accumulation at sub-G1 phase by PI-based flow cytometry analysis; type: functional; conditions: TDE = time-dependent effect; how it was run: as §2
[14] = Cytotoxicity against human PBMC cells assessed as cell viability at 5 uM after 12 hrs by MTT assay; type: cell-based; conditions: read-out: Activity
How it was run: (§8)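 PBMC from three healthy adult volunteers, seeded at 5 × 10^5 cells/well in 96-well plates; cultured with various doses of test agent for 12, 24, 48 and 72 h; viability read out; n=3, mean ± SD; significance p < 0.05.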

HL-60 [15] = assay: Induction of autophagy in human HL60 cells at 0.5 umol/L after 72 hrs by MDC staining based flow cytometry (reference value: 2.27 +/- 0.43 %); type: functional; how it was run: as §5
HL-60 [16] = assay: Induction of apoptosis in human HL60 cells assessed as retraction of cellular process at 0.5 uM after 24 hrs by phase contrast microscopy; type: functional, cell-based; how it was run: as §4
HL-60 [17] = assay: Induction of apoptosis in human HL60 cells assessed as decrease in number of MDC-positive cells at 0.5 uM after 24 hrs by MDC staining-based fluorescence analysis in presence of 3-MA; type: functional, cell-based; how it was run: as §3
HL-60 [18] = assay: Induction of autophagy in human HL60 cells at 0.5 umol/L after 48 hrs by MDC staining based flow cytometry (reference value: 2.27 +/- 0.43 %); type: functional; how it was run: as §5
HL-60 [19] = assay: Induction of apoptosis in human HL60 cells assessed as fragmentation of nuclei into apoptotic bodies at 0.5 uM after 48 hrs by phase contrast microscopy; type: functional, cell-based; how it was run: as §4
HL-60 [20] = assay: Induction of apoptosis in human HL60 cells assessed as round cell with shrunken nuclei at 0.5 uM after 48 hrs by phase contrast microscopy; type: functional, cell-based; how it was run: as §4
[21] = Cytotoxicity against human PBMC cells assessed as cell viability at 5 uM after 72 hrs by MTT assay; type: cell-based; conditions: read-out: Activity; how it was run: as §8
[22] = Cytotoxicity against human PBMC cells assessed as cell viability at 5 uM after 24 hrs by MTT assay; type: cell-based; conditions: read-out: Activity; how it was run: as §8
[23] = Cytotoxicity against human PBMC cells assessed as cell viability at 5 uM after 48 hrs by MTT assay; type: cell-based; conditions: read-out: Activity; how it was run: as §8
HL-60 [24] = assay: Induction of autophagy in human HL60 cells assessed as formation of autophagic vacuoles at 0.5 umol/L by MDC staining-based flow cytometry; type: functional, cell-based; conditions: TDE = time-dependent effect
How it was run: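 Autophagic vacuoles were labelled with monodansylcadaverine and viewed by fluorescence microscopy. MDC fluorescence intensity was quantified by flow cytometry after 0.5 µmol L-1 treatment.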

HL-60 [25] = assay: Induction of apoptosis in human HL60 cells assessed as round in cell shape at 0.5 uM after 24 hrs by phase contrast microscopy; type: functional, cell-based; how it was run: as §4

SMILES: COc1cc(-c2nc3cc(Oc4ccc5[nH]c(-c6cc(OC)c(OC)c(OC)c6)nc5c4)ccc3[nH]2)cc(OC)c1OC
- IC50 (HeLa): 9.37 µM
- IC50 (U-937): 6.92 µM
- IC50 (HL-60 [1]): 7.56 µM

SMILES: c1ccc(-c2nc3cc(Oc4ccc5[nH]c(-c6ccccc6)nc5c4)ccc3[nH]2)cc1
- IC50 (HeLa): 18.4 µM
- IC50 (U-937): 17.1 µM
- IC50 (HL-60 [1]): 16.5 µM

SMILES: Brc1ccc(-c2nc3cc(Oc4ccc5[nH]c(-c6ccc(Br)cc6)nc5c4)ccc3[nH]2)cc1
- IC50 (HeLa): 20.4 µM
- IC50 (U-937): 21.7 µM
- IC50 (HL-60 [1]): 17.2 µM

SMILES: COc1cc(OC)cc(-c2nc3cc(Oc4ccc5[nH]c(-c6cc(OC)cc(OC)c6)nc5c4)ccc3[nH]2)c1
- IC50 (HeLa): 8.59 µM
- IC50 (U-937): 7.09 µM
- IC50 (HL-60 [1]): 6.35 µM

SMILES: CN1CCN(c2ccc3[nH]c(-c4ccc5[nH]c(-c6ccc(O)cc6)nc5c4)nc3c2)CC1 [HOECHST 33258]
- IC50 (HeLa): 51.3 µM
- IC50 (U-937): 15.4 µM
- IC50 (HL-60 [1]): 32.4 µM

SMILES: CC(=O)O[C@H]1C(=O)[C@@]2(C)[C@H]([C@H](OC(=O)c3ccccc3)[C@]3(O)C[C@H](OC(=O)[C@H](O)[C@@H](NC(=O)c4ccccc4)c4ccccc4)C(C)=C1C3(C)C)[C@]1(OC(C)=O)CO[C@@H]1C[C@@H]2O [PACLITAXEL]
- IC50 (U-937): 0.00337 µM
- IC50 (HL-60 [1]): 0.00282 µM

SMILES: COc1ccc(-c2nc3cc(Oc4ccc5[nH]c(-c6ccc(OC)cc6)nc5c4)ccc3[nH]2)cc1
- Activity (PBMC): Non-toxic
- Activity (HL-60 [2]): 89.61%
- Activity (HL-60 [3]): 13.8%
- Activity (HL-60 [4]): Active
- Activity (HL-60 [5]): Active
- Activity (HL-60 [6]): 9.79%
- Activity (HL-60 [7]): Active
- Activity (HL-60 [8]): Active
- Activity (HL-60 [9]): 63.02%
- Activity (HL-60 [10]): Active
- Activity (HL-60 [11]): tde
- Activity (HL-60 [12]): tde
- Activity (HL-60 [13]): tde
- viability at 12 h, 5 µM [14]: 98%
- Activity (HL-60 [15]): 89.65%
- Activity (HL-60 [16]): Active
- Activity (HL-60 [17]): Active
- Activity (HL-60 [18]): 47.27%
- Activity (HL-60 [19]): Active
- Activity (HL-60 [20]): Active
- viability at 72 h, 5 µM [21]: 79%
- IC50 (HeLa): 4.96 µM
- IC50 (U-937): 0.58 µM
- IC50 (HL-60 [1]): 0.56 µM
- viability at 24 h, 5 µM [22]: 96%
- viability at 48 h, 5 µM [23]: 88%
- Activity (HL-60 [24]): tde
- Activity (HL-60 [25]): Active

SMILES: Clc1ccc(-c2nc3cc(Oc4ccc5[nH]c(-c6ccc(Cl)cc6Cl)nc5c4)ccc3[nH]2)c(Cl)c1
- IC50 (HeLa): 17.2 µM
- IC50 (U-937): 20.5 µM
- IC50 (HL-60 [1]): 15.8 µM

SMILES: O=c1[nH]cc(F)c(=O)[nH]1 [FLUOROURACIL]
- viability at 12 h, 5 µM [14]: 98%
- viability at 72 h, 5 µM [21]: 76%
- IC50 (HeLa): 0.28 µM
- IC50 (U-937): 1.07 µM
- IC50 (HL-60 [1]): 0.06 µM
- viability at 24 h, 5 µM [22]: 94%
- viability at 48 h, 5 µM [23]: 87%

SMILES: Fc1ccc(-c2nc3cc(Oc4ccc5[nH]c(-c6ccc(F)cc6)nc5c4)ccc3[nH]2)cc1
- IC50 (HeLa): 22.8 µM
- IC50 (U-937): 22.6 µM
- IC50 (HL-60 [1]): 23.2 µM

SMILES: COc1cc(-c2nc3cc(Oc4ccc5[nH]c(-c6ccc(O)c(OC)c6)nc5c4)ccc3[nH]2)ccc1O
- IC50 (HeLa): 10.6 µM
- IC50 (U-937): 5.6 µM
- IC50 (HL-60 [1]): 8.17 µM
